Measured values taken from ChEMBL document CHEMBL4376814, “Novel cyclin-dependent kinase 9 (CDK9) inhibitor with suppression of cancer stemness activity against non-small-cell lung cancer” (Eur J Med Chem, 2019).
Calls of active or inactive are those of the source. The rule behind the calls is not given here.

Key:
[1] = target: Cyclin-dependent kinase-like 4 (Homo sapiens) (UniProt Q5MAI5); assay: Inhibition of human CDKL4 at 1 uM at 1 uM by radiometric method relative to control
In short: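 Percent inhibition of kinase activity at a single compound concentration, measured by the outsourced Eurofins KinaseProfiler panel. Values are the mean of two independent experiments.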

[2] = target: Tau-tubulin kinase 2 (Homo sapiens) (UniProt Q6IQ55); assay: Inhibition of recombinant human TTBK2 (1 to 331 residues) at 1 uM using casein as substrate measured after 40 mins in presence of [gamma33P]ATP by scintillation counting method relative to control
[3] = test system: Macrophage colony-stimulating factor 1 receptor (Homo sapiens), P07333 [Y969C]; assay: Inhibition of recombinant human Fms (538 to end residues) Y969C mutant at 1 uM using EEEEYEEEEEEYYIIEEEEEEYEEEEEEYYEEEEEEKKKK as substrate measured after 40 mins in presence of [gamma33P]ATP by scintillation counting method relative to control
Homo sapiens = organism: Homo sapiens; assay: Inhibition of recombinant full-length human PI3K p110delta/p85alpha N253S mutant at 1 uM using phosphatidylinositol-4, 5-bisphosphate as substrate measured after 40 mins by fluorescence assay relative to control
[4] = target: Ribosomal protein S6 kinase alpha-1 (Homo sapiens) (UniProt Q15418); assay: Inhibition of recombinant full-length human Rsk1 at 1 uM using KKKNRTLSVA as substrate measured after 40 mins in presence of [gamma33P]ATP by scintillation counting method relative to control
NCI-H1299 [5] = assay: Down regulation CDK9 expression in human H1299 cells at 0.25 to 1 uM after 24 hrs by Western blot analysis; format: functional, cell-based
In short: (§1)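 A549 and H1299 cells treated for 24 h with serial dilutions alongside a DMSO control. Protein extracts resolved and immunoblotted.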

[6] = test system: Tyrosine-protein kinase receptor UFO (Homo sapiens), P30530 [Q764R]; assay: Inhibition of recombinant human AXL Q764R mutant (473 to end residues) at 1 uM using KKSRGDYMTMQIG as substrate measured after 40 mins in presence of [gamma33P]ATP by scintillation counting method relative to control
NCI-H1299 [7] = assay: Antiproliferative activity against human H1299 cells assessed as inhibition of cell viability at 1 uM after 72 hrs by CCK-8 assay relative to control; format: functional; settings: NCI-H1299, 72 h
In short: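 Single-concentration viability screen using CCK-8. Cells were seeded at 3000/well and treated for 72 h. A450 read after 1-4 h with reagent. Percent inhibition calculated against untreated control and blank wells as (Ac−As)/(Ac−Ab)×100%.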

[8] = target: BDNF/NT-3 growth factors receptor (Homo sapiens) (UniProt Q16620); assay: Inhibition of recombinant human TRKB (455 to end residues) at 1 uM using poly(Glu, Tyr) 4:1 as substrate measured after 40 mins in presence of [gamma33P]ATP by scintillation counting method relative to control
[9] = target: Testis-specific serine/threonine-protein kinase 1 (Homo sapiens) (UniProt Q9BXA7); assay: Inhibition of recombinant full-length human TSSK1 at 1 uM using KKKVSRSGLYRSPSMPENLNRPR as substrate measured after 40 mins in presence of [gamma33P]ATP by scintillation counting method relative to control
A549 = assay: Downregulation of SOX2 in human A549 cells at 0.25 to 1 uM by Western blot analysis; format: functional, cell-based
[10] = test system: RAC-beta serine/threonine-protein kinase (Homo sapiens), P31751 [S474D]; assay: Inhibition of recombinant human pkb-beta S474D mutant (120 to end residues) at 1 uM using GRPRTSSFAEGKK as substrate measured after 40 mins in presence of [gamma33P]ATP by scintillation counting method relative to control
[11] = target: Dual specificity tyrosine-phosphorylation-regulated kinase 3 (Homo sapiens) (UniProt O43781); assay: Inhibition of recombinant full-length human DYRK3 at 1 uM using RRRFRPASPLRGPPK as substrate measured after 40 mins in presence of [gamma33P]ATP by scintillation counting method relative to control
[12] = target: Phosphatidylinositol 4-phosphate 3-kinase C2 domain-containing subunit alpha (Homo sapiens) (UniProt O00443); assay: Inhibition of recombinant human PI3KC2alpha (299 to end residues) at 1 uM using phosphatidylinositol as substrate measured after 40 mins by HTRF assay relative to control
[13] = target: Mitogen-activated protein kinase kinase kinase 20 (Homo sapiens) (UniProt Q9NYL2); assay: Inhibition of recombinant full-length human ZAK at 1 uM using MBP as substrate measured after 40 mins in presence of [gamma33P]ATP by scintillation counting method relative to control
NCI-H1299 [14] = assay: Antitumour activity against human H1299 cells xenografted in Balb/c mouse assessed as reduction in Oct4 level at 20 to 80 mg/kg, po administered for 3 weeks by […] based light microscopic analysis; format: functional, organism-based
In short: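 Tumours came from the H1299 oral-dosing xenograft run for 3 weeks. Formalin-fixed, paraffin-embedded 5-µm sections were deparaffinized and rehydrated. Primary antibodies (CDK9, cyclin T1, p-Rb Ser780, RNAPII CTD Ser5, Oct4) used at 1:100 overnight at 4 °C. Biotinylated secondary for 1 h at room temperature, then ABC-peroxidase/DAB, hematoxylin counterstain and light microscopy.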

[15] = target: Serine/threonine-protein kinase ULK2 (Homo sapiens) (UniProt Q8IYT8); assay: Inhibition of human ULK2 (1 to 306 residues) using casein as substrate measured after 40 mins in presence of [gamma33P]ATP by scintillation counting method relative to control
[16] = target: Mast/stem cell growth factor receptor Kit (Homo sapiens) (UniProt P10721); assay: Inhibition of recombinant human cKit (544 to end residues) at 1 uM using Poly(Glu,Tyr) 4:1 as substrate measured after 40 mins in presence of [gamma33P]ATP by scintillation counting method relative to control
In short: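 Single-point inhibition at 1 µM was measured in the Eurofins KinaseProfiler panel. Values are the mean of two independent experiments.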

[17] = target: Serine/threonine-protein kinase mTOR (Homo sapiens) (UniProt P42345); assay: Inhibition of recombinant full-length human mTOR at 1 uM after 40 mins in presence of [gamma33P]ATP by scintillation counting method relative to control
[18] = target: Vascular endothelial growth factor receptor 1 (Homo sapiens) (UniProt P17948); assay: Inhibition of recombinant human Flt1 (783 to end residues) at 1 uM using KKKSPGEYVNIEFG as substrate measured after 40 mins in presence of [gamma33P]ATP by scintillation counting method relative to control
NCI-H1299 [19] = assay: Induction of apoptosis in human H1299 cells assessed as viable cells at 0.25 uM after 48 hrs by AnnexinV-FITC/PI staining-based flow cytometric analysis (reference value: 97.1%); format: functional; settings: NCI-H1299, 48 h, read-out: Activity
NCI-H1299 [20] = assay: Downregulation of cyclin T1 expression in human H1299 cells at 0.25 to 1 uM after 24 hrs by Western blot analysis; format: functional, cell-based; in short: as §1

Chain of Vascular endothelial growth factor receptor 1 (Homo sapiens) (P17948 whole entry): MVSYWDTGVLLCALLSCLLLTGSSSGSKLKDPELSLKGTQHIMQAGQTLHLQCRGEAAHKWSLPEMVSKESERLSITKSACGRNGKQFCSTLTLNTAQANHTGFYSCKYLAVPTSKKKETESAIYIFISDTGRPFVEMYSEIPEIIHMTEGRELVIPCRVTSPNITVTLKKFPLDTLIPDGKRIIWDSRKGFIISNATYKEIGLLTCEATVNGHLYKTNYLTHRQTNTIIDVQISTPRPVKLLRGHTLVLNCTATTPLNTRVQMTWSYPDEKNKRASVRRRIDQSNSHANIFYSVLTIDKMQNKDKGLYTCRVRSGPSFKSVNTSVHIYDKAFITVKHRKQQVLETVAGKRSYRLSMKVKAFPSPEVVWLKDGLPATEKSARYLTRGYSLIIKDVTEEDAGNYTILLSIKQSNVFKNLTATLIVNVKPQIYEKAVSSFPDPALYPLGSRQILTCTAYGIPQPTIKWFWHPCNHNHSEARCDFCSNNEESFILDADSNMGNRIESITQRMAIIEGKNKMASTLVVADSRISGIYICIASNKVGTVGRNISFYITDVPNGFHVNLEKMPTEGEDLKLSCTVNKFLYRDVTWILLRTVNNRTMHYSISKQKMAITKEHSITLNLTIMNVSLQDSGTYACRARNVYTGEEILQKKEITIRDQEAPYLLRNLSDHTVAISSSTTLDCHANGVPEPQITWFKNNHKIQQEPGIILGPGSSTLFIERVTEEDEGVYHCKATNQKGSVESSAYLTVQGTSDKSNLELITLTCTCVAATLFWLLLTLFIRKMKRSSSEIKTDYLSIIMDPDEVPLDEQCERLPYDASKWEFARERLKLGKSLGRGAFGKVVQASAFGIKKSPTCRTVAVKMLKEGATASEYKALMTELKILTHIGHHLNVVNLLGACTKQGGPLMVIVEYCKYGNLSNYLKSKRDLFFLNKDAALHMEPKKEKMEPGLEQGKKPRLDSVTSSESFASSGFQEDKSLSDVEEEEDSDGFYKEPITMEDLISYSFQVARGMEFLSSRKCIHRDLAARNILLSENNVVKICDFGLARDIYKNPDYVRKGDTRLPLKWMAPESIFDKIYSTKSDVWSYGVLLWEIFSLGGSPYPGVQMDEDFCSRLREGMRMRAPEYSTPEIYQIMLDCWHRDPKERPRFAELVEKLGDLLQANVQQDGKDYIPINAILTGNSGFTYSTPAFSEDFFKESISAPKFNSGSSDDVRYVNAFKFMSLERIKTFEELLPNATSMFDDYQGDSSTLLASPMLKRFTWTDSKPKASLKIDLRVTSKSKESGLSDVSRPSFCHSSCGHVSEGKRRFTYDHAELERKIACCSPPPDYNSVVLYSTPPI
Chain of BDNF/NT-3 growth factors receptor (Homo sapiens) (Q16620 32-822 limits assumed): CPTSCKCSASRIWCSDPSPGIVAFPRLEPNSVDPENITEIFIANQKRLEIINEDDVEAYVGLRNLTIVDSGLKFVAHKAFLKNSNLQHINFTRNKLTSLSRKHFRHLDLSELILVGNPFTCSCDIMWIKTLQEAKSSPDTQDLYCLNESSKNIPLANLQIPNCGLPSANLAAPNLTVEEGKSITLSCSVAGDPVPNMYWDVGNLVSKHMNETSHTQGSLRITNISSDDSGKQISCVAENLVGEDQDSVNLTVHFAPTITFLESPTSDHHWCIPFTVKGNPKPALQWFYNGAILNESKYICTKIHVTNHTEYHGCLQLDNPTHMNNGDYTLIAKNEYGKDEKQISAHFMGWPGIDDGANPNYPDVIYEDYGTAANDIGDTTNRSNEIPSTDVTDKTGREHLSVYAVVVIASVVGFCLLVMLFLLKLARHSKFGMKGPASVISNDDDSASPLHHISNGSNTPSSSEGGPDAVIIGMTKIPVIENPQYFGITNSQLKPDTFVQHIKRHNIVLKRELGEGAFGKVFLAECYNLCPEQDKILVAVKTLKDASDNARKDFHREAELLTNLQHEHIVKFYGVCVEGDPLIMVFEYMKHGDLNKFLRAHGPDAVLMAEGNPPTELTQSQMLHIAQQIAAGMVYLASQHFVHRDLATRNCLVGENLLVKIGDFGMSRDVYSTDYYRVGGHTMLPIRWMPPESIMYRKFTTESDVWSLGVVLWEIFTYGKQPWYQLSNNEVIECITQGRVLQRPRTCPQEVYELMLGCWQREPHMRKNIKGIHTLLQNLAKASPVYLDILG
Chain of Mitogen-activated protein kinase kinase kinase 20 (Homo sapiens) (Q9NYL2 2-800 limits assumed): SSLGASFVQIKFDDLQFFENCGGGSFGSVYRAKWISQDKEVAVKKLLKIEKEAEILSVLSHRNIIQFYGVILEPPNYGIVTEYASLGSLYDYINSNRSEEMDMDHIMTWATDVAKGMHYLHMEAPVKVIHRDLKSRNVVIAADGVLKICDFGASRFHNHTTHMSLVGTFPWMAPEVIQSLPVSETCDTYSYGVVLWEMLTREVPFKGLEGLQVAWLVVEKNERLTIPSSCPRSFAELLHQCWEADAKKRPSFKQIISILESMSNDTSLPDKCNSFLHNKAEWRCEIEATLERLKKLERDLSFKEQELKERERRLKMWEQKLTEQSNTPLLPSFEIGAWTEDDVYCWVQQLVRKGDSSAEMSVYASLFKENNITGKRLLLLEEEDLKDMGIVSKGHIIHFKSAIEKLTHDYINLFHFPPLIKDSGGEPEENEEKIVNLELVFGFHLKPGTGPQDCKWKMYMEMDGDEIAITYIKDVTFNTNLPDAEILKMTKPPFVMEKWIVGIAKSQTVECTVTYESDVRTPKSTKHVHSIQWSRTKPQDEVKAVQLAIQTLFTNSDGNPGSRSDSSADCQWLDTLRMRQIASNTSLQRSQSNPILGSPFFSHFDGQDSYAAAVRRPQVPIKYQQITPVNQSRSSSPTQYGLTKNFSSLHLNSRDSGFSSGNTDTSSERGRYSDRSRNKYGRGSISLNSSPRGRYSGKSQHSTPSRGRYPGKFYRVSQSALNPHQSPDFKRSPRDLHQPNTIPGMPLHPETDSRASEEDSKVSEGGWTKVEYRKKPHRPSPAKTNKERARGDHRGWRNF
Chain of Tau-tubulin kinase 2 (Homo sapiens) (Q6IQ55 whole entry, the tested form may be a part): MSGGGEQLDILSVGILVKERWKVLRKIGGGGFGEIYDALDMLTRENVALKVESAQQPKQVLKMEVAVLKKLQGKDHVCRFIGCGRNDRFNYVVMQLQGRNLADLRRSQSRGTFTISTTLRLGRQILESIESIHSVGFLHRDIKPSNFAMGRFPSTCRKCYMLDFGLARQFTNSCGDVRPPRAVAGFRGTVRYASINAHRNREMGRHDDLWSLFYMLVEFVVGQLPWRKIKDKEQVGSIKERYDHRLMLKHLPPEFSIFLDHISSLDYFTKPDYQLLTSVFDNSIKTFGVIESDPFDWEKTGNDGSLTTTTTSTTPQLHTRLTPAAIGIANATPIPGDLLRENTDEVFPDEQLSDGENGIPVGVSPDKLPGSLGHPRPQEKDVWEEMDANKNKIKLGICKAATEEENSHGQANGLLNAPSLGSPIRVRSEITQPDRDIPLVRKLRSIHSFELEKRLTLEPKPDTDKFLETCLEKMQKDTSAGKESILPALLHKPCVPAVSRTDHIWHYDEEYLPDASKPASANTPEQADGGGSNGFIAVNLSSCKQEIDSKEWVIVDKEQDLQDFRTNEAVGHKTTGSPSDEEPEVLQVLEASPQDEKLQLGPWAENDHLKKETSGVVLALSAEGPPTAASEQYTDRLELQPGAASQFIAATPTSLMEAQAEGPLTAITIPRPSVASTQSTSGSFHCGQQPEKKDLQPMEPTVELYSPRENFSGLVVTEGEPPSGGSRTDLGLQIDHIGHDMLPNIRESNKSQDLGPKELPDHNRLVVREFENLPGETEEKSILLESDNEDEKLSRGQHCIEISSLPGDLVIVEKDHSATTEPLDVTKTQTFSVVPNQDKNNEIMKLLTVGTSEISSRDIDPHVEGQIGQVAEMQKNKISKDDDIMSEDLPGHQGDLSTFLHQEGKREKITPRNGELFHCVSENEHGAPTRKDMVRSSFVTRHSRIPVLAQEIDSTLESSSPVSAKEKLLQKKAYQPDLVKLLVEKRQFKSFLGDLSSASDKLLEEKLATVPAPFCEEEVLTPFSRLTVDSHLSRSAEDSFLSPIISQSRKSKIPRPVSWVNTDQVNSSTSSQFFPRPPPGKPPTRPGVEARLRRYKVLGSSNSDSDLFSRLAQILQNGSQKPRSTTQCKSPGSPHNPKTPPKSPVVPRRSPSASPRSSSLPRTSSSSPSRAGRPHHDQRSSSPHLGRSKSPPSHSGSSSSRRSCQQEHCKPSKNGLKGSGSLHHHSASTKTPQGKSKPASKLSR
Chain of Testis-specific serine/threonine-protein kinase 1 (Homo sapiens) (Q9BXA7 whole entry): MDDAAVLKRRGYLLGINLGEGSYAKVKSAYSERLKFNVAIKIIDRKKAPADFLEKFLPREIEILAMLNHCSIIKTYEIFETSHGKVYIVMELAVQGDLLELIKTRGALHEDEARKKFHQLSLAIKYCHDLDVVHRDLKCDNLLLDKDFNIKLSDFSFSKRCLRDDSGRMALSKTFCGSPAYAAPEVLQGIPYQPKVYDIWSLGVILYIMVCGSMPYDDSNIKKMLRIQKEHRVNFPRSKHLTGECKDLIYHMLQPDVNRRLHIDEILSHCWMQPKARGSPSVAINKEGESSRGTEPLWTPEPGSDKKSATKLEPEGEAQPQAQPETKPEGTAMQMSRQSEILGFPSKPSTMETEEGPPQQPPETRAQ
Chain of RAC-beta serine/threonine-protein kinase (Homo sapiens), P31751 [S474D] (P31751 whole entry S474D): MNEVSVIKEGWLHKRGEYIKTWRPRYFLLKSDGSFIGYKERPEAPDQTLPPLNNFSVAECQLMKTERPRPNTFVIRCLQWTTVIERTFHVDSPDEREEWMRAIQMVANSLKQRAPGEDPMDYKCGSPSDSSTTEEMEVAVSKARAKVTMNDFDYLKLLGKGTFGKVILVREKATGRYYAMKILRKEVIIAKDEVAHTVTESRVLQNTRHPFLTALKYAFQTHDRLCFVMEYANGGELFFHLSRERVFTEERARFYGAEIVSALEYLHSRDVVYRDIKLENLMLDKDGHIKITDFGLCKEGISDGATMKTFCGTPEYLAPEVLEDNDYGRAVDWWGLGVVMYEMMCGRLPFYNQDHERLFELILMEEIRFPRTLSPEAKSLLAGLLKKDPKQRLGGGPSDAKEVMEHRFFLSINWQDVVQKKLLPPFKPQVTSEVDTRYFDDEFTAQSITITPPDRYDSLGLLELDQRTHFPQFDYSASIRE

CN(C)C(=O)c1cc2cnc(Nc3ccc(NC(=O)CCCCCCCN=C=S)cc3)nc2n1C1CCCC1
inhibition [1]: 25%
inhibition [2]: -5%
inhibition [3]: 40%
inhibition (Homo sapiens): 2%
inhibition [4]: 21%
Activity (NCI-H1299 [5]): inactive
inhibition [6]: 71%
inhibition at 1 µM (NCI-H1299 [7]): 87.4%
inhibition [8]: 92%
inhibition [9]: 7%
Activity (A549): Active
inhibition [10]: 23%
inhibition [11]: 17%
inhibition [12]: -3%
inhibition [13]: 86%
Activity (NCI-H1299 [14]): Active
inhibition [15]: -7%
inhibition [16]: 26%
inhibition [17]: -1%
inhibition [18]: 71%
viability at 0.25 µM (NCI-H1299 [19]): 96.7%
Activity (NCI-H1299 [20]): Active
